Results taken from ChEMBL document CHEMBL5696442, “Discovery of type II inhibitors of TGFβ-activated kinase 1 (TAK1) and mitogen-activated protein kinase kinase kinase kinase 2 (MAP4K2)” (J Med Chem, 2015).
Calls of active or inactive are those of the source. The rule behind the calls is not given here.

Legend:
[1] = biological target: Putative phosphatidylinositol 4-kinase alpha-like protein P2 (Homo sapiens) (UniProt A4QPH2); experiment: Inhibition of PI4KAP2 ATP labeling site in human Huh-7 cell lysate at 1 uM by KiNativ Profiling analysis relative to control; type: subcellular
[2] = biological target: Serine/threonine-protein kinase 4 (Homo sapiens) (UniProt Q13043); experiment: Inhibition of MST1 Lys2 labeling site harbouring IHRDIKAGNILLNTEGHAK in human Huh-7 cells at 1 uM by KiNativ Profiling analysis relative to control
[3] = biological target: Dual specificity mitogen-activated protein kinase kinase 1 (Homo sapiens) (UniProt Q02750); experiment: Inhibition of MAP2K1 Lys2 labeling site harbouring IMHRDVKPSNILVNSR in human Huh-7 cell lysate at 1 uM by KiNativ Profiling analysis relative to control; type: subcellular
[4] = biological target: Serine/threonine-protein kinase VRK2 (Homo sapiens) (UniProt Q86Y07); experiment: Inhibition of VRK2 Lys2 labeling site in human Huh-7 cells at 1 uM by KiNativ Profiling analysis relative to control; type: cell-based
[5] = biological target: Cyclin-dependent kinase 9 (Homo sapiens) (UniProt P50750); experiment: Inhibition of CDK9 (unknown origin) at 10 uM by Ambit Kinomescan binding assay relative to control
[6] = biological target: Ribosomal protein S6 kinase alpha-5 (Homo sapiens) (UniProt O75582); experiment: Inhibition of C-terminal RPS6KA5 kinase domain 2 (unknown origin) at 10 uM by Ambit Kinomescan binding assay
[7] = biological target: Serine/threonine-protein kinase 26 (Homo sapiens) (UniProt Q9P289); experiment: Inhibition of MST4 ATP labeling site in human Huh-7 cells at 10 uM by KiNativ Profiling analysis relative to control; type: cell-based
[8] = biological target: Rho-associated protein kinase 2 (Homo sapiens) (UniProt O75116); experiment: Inhibition of ROCK2 (unknown origin) at 10 uM by Ambit Kinomescan binding assay
In short: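 ATP-site competition binding assay across a panel of more than 420 kinases, with each compound tested at 10 or 1 μM.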

[9] = biological target: Calcium/calmodulin-dependent protein kinase type 1 (Homo sapiens) (UniProt Q14012); experiment: Inhibition of CaMK1a K1 labeling site in human Huh-7 cells at 10 uM by KiNativ Profiling analysis relative to control; type: cell-based
[10] = biological target: Tyrosine-protein kinase FRK (Homo sapiens) (UniProt P42685); experiment: Inhibition of FRK (unknown origin) at 10 uM by Ambit Kinomescan binding assay relative to control
[11] = biological target: T1, Dual specificity mitogen-activated protein kinase kinase 6 (Homo sapiens) (UniProt P52564); experiment: Inhibition of MAP2K6 K2 labeling site in human Huh-7 cells at 10 uM by KiNativ Profiling analysis relative to control; type: cell-based
T1 sequence (whole entry): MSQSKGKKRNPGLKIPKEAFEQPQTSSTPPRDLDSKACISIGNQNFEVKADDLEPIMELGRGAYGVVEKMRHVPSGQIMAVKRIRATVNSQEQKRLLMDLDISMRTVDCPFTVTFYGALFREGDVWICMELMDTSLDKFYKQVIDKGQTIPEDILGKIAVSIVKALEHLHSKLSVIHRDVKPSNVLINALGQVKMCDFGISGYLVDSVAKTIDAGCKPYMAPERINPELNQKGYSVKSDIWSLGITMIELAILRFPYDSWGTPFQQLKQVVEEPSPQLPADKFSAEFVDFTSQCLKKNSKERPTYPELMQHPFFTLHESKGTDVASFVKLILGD

[12] = biological target: Activated CDC42 kinase 1 (Homo sapiens) (UniProt Q07912); experiment: Inhibition of ACK Lys1 labeling site in human A-375 cells at 5 uM by KiNativ Profiling analysis relative to control; type: cell-based
[13] = biological target: Mitogen-activated protein kinase kinase kinase 9 (Homo sapiens) (UniProt P80192); experiment: Inhibition of MLK1 (unknown origin) at 10 uM by Ambit Kinomescan binding assay
[14] = biological target: Mitogen-activated protein kinase 7 (Homo sapiens) (UniProt Q13164); experiment: Inhibition of Erk5 K2 labeling site in human Huh-7 cells at 1 uM by KiNativ Profiling analysis relative to control; type: cell-based
[15] = biological target: Cyclin-dependent kinase 2 (Homo sapiens) (UniProt P24941); experiment: Inhibition of CDK2 Lys2 labeling site in human A-375 cells at 5 uM by KiNativ Profiling analysis relative to control; type: cell-based
[16] = test system: Epidermal growth factor receptor (Homo sapiens), P00533 [L861Q]; experiment: Inhibition of EGFR L861Q mutant (unknown origin) at 1 uM by Ambit Kinomescan binding assay relative to control
[17] = biological target: Tyrosine-protein kinase JAK1 (Homo sapiens) (UniProt P23458); experiment: Inhibition of JAK1 in human A-375 cells at 0.05 uM by KiNativ Profiling analysis relative to control; type: cell-based
[18] = biological target: Serine/threonine-protein kinase 38 (Homo sapiens) (UniProt Q15208); experiment: Inhibition of NDR1 Lys1 labeling site in human A-375 cells at 0.5 uM by KiNativ Profiling analysis relative to control; type: cell-based
[19] = biological target: T2, Serine/threonine-protein kinase NLK (Homo sapiens) (UniProt Q9UBE8); experiment: Inhibition of NLK (unknown origin) at 1 uM by Ambit Kinomescan binding assay relative to control; values are per cent of control
T2 sequence (whole entry): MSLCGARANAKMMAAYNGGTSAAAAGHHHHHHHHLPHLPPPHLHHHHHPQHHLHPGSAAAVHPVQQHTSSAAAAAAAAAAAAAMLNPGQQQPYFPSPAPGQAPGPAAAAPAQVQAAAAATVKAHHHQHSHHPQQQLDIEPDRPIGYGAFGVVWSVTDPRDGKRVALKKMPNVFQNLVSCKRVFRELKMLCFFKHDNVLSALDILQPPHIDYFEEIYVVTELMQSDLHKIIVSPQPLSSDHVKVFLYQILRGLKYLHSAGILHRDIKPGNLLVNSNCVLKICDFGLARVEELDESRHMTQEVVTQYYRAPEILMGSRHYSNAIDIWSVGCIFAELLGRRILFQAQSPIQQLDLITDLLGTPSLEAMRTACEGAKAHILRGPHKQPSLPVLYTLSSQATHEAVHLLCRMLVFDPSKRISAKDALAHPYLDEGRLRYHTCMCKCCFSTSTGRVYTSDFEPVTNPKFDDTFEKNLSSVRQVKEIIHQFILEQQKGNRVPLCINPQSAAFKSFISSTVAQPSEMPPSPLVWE

Chain of Serine/threonine-protein kinase 26 (Homo sapiens) (Q9P289 2-416 limits assumed): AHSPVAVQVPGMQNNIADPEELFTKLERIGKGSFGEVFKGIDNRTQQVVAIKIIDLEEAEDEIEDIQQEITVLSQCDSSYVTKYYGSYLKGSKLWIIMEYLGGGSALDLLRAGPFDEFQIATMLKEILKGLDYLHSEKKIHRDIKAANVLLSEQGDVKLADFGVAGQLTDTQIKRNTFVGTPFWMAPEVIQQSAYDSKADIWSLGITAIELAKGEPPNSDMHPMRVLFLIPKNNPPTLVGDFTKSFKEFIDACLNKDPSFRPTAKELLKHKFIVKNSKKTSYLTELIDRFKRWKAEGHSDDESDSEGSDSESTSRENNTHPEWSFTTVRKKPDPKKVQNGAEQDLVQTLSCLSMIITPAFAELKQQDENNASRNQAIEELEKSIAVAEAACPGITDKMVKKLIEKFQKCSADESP
Chain of Activated CDC42 kinase 1 (Homo sapiens) (Q07912 whole entry, looked up): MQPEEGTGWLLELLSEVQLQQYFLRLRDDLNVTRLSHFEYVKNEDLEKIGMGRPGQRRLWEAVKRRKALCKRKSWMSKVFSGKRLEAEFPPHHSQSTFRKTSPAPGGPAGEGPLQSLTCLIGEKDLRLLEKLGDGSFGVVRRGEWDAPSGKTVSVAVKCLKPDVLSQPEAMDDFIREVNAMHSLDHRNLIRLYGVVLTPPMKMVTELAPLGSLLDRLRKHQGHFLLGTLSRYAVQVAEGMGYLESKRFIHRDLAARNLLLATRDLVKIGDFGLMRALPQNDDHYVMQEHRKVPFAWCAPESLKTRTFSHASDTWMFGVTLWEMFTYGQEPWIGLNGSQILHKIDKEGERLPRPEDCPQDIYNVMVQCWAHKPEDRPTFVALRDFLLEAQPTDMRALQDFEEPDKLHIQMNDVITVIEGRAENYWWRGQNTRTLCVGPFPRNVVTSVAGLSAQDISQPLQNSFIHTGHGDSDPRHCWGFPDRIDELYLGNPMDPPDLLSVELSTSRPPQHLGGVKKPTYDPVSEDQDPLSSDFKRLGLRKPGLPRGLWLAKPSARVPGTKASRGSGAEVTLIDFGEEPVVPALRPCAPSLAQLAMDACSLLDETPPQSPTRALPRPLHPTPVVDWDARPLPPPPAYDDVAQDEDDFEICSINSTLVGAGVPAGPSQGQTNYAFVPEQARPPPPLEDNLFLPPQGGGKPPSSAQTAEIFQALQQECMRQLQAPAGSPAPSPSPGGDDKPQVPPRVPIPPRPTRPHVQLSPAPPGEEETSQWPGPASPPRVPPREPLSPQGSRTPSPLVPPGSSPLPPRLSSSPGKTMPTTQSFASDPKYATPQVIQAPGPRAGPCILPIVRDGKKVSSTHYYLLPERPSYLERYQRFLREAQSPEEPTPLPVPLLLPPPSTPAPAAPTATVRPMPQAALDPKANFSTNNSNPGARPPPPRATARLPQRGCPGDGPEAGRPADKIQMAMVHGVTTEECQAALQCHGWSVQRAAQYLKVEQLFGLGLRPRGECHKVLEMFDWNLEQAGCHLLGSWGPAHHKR
Chain of Rho-associated protein kinase 2 (Homo sapiens) (O75116 whole entry, looked up): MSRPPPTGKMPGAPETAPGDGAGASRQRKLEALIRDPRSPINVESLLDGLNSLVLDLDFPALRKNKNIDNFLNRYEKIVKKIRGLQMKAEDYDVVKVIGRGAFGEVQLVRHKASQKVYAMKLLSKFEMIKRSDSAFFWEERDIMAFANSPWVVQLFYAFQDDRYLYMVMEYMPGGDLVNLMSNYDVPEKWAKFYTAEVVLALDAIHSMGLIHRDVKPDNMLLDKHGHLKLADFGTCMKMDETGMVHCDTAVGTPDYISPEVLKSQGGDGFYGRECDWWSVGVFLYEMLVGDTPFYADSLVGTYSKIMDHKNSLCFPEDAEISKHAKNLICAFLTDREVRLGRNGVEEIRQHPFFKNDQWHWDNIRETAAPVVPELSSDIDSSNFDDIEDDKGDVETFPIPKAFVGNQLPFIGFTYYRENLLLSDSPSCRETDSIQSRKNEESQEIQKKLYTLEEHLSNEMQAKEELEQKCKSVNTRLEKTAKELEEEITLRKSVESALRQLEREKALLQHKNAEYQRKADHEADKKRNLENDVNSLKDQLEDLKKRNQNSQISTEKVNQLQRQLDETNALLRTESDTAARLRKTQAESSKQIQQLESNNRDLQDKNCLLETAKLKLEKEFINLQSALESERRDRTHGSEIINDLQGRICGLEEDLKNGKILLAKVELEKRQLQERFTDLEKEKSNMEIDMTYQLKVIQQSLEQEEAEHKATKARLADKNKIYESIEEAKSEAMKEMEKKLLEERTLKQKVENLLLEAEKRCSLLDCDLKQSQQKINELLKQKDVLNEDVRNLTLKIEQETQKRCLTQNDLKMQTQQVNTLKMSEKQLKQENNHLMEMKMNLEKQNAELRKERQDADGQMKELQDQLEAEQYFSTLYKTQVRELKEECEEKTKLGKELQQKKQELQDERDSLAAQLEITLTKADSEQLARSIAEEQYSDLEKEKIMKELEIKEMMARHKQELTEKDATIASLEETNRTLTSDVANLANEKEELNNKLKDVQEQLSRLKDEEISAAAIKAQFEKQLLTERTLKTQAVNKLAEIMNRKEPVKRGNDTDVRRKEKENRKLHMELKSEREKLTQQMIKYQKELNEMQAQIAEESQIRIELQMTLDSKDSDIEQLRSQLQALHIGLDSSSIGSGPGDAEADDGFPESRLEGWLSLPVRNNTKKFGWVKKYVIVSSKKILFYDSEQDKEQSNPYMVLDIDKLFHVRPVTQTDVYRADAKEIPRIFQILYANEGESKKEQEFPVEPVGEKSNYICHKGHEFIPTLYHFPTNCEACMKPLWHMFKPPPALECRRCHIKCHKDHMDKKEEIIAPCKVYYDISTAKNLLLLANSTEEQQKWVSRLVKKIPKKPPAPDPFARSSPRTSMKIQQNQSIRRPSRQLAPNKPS
Chain of Mitogen-activated protein kinase kinase kinase 9 (Homo sapiens) (P80192 whole entry, looked up): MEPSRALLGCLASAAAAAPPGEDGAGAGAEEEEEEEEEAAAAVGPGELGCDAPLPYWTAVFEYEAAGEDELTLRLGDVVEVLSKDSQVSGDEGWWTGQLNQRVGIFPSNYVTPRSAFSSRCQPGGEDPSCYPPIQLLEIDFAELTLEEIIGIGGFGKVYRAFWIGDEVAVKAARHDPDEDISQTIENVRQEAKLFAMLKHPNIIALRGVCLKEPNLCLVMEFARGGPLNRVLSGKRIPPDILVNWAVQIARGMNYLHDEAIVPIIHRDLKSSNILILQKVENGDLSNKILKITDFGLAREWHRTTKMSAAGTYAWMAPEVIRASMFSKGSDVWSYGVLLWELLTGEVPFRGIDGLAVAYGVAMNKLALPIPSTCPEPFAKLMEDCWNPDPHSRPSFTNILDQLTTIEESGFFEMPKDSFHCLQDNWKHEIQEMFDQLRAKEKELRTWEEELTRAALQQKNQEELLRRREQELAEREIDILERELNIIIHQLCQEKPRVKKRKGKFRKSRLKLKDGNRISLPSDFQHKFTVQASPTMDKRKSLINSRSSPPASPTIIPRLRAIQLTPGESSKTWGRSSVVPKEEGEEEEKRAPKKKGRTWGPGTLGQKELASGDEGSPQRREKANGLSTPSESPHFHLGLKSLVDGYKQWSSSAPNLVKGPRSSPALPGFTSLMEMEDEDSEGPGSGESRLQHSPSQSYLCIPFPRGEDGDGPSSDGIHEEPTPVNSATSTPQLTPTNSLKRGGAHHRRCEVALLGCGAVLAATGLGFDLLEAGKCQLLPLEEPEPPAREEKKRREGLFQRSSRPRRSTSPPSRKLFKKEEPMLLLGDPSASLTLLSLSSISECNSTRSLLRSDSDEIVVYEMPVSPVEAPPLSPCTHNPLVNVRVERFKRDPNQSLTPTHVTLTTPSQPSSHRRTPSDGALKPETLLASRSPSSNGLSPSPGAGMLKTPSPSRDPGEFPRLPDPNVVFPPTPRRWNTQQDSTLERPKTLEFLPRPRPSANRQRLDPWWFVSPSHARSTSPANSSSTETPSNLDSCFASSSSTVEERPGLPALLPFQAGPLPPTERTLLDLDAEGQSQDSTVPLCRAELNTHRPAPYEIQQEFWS
Chain of Serine/threonine-protein kinase 38 (Homo sapiens) (Q15208 2-465 limits assumed): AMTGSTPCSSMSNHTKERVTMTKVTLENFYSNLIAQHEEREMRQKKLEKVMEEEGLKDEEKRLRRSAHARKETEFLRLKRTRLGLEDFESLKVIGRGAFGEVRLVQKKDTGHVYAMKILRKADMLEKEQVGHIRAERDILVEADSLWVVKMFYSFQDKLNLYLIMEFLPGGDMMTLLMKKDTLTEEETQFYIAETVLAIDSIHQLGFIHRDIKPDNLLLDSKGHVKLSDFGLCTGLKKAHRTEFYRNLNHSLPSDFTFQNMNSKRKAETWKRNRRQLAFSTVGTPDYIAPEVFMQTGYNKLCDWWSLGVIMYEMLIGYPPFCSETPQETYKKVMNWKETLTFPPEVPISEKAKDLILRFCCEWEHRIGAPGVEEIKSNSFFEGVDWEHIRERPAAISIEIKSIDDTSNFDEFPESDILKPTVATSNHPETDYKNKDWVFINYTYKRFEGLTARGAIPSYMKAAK
Chain of Putative phosphatidylinositol 4-kinase alpha-like protein P2 (Homo sapiens) (A4QPH2 whole entry): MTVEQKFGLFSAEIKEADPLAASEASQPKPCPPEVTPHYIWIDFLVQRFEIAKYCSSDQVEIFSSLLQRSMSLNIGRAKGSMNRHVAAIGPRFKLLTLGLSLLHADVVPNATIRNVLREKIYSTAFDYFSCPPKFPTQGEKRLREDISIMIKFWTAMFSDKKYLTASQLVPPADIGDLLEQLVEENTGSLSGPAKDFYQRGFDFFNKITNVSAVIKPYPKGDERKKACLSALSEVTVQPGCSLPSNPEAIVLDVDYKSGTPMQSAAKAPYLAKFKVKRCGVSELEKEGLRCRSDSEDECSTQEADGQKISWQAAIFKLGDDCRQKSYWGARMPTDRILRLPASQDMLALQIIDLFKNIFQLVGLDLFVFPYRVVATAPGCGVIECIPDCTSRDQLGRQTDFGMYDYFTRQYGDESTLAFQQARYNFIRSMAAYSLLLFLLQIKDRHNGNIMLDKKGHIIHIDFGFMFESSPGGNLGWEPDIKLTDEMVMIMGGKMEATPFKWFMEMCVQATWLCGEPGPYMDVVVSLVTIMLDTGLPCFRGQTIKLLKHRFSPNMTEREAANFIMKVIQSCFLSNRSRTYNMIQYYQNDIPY

CNc1cc(Oc2cc(C(=O)Nc3cc(N4CCN(C)CC4)cc(C(F)(F)F)c3)ccc2C)ncn1
inhibition [1]: 2% | inhibition [2]: -0.8% | inhibition [3]: 23.6% | inhibition [4]: 40.4%

CCN1CCN(Cc2ccc(NC(=O)c3ccc(C)c(Oc4ccnc5[nH]ccc45)c3)cc2C(F)(F)F)CC1
inhibition [5]: 5.8% | inhibition [6]: inactive | inhibition [7]: 25.3% | inhibition [8]: inactive | inhibition [9]: 48.2% | inhibition [10]: 0.7% | inhibition [11]: 19.3% | inhibition [12]: 6.1% | inhibition [13]: inactive | inhibition [14]: 14.6%

CCN1CCN(Cc2ccc(NC(=O)c3ccc(C)c(/C=C/c4cnc5[nH]ccc5c4OC)c3)cc2C(F)(F)F)CC1
inhibition [15]: 3.4% | inhibition [16]: 0.25% | inhibition [17]: 12.3% | inhibition [18]: -0.8% | residual activity [19]: 18%
